Here are results for one compound from ChEMBL document CHEMBL4819122, “Novel 4-(piperazin-1-yl)quinolin-2(1H)-one bearing thiazoles with antiproliferative activity through VEGFR-2-TK inhibition” (Bioorg Med Chem, 2021).

One test deals with HOP-92. The experiment in a line: Cytotoxicity against human HOP-92 assessed as growth inhibition at 10 uM by NCI protocol relative to control. The test is classed as functional. To be noted: read-out: GI. Put shortly:
(§1)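 Run by NCI as a single-dose screen at 10 μM across the sixty-cell-line panel, which covers nine human tumour tissue types. The read-out is percent growth inhibition of treated cells relative to untreated cells.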

For another test, the system named is MDA-MB-435. The experiment in a line: Cytotoxicity against human MDA-MB-435 assessed as growth inhibition at 10 uM by NCI protocol relative to control. The test is classed as functional, cell-based. Put shortly:
as §1

The next test has as its system T47D. The experiment in a line: Cytotoxicity against human T47D cells assessed as reduction in cell viability after 3 hrs by MTT assay. On the technique in general: Tetrazolium dyes change colour on reduction, which living cells bring about.

Molecules are shown by their SMILES. Calls of active or inactive are those of the source. The calls are words filed in the database; no cut-off is given here.

Usually IC50 stands for the concentration that gives 50% inhibition. On to `O=c1cc(N2CCNCC2)c2ccccc2n1-c1ccccc1`, for which, in the test on HOP-92, the inhibition of growth at 10 µM was determined as 17%. Moreover, the “growth inhibition (GI)” value in the test with MDA-MB-435 is “inactive”. In addition, the IC50 in the test on T47D stood at 92.1 µM.
